In ChEMBL document CHEMBL4382263, “Spirostaphylotrichin X from a Marine-Derived Fungus as an Anti-influenza Agent Targeting RNA Polymerase PB2” (J Nat Prod, 2018):
Activity calls are given as the source filed them. No cut-off for these calls is given here.

Test system: Influenza A virus
Test: Antiviral activity against Influenza A virus H5N1 pseudovirus harboring IAV (A/Thailand/Kan353/2004(H5N1))-HA/IAV (A/Thailand/Kan353/2004(H5N1))-NA/HIV core plasmids infected in MDCK cells assessed as pseudovirus neutralization incubated for 30 mins with virus followed by viral infection and measured after 48 hrs by luciferase reporter gene assay
Assay type: functional, organism-based
How it was run: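 Pseudovirus incubated with varying compound concentrations for 30 min at 37 °C, then added to MDCK cells for 48 h. Lysates read for luciferase activity; VSV-G pseudovirus run as control.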

Which Activity does the source give for CC/C=C1/C=CC(=O)[C@@H](O)[C@]12C(=O)N(OC)[C@@](C)(OC)[C@@H]2O here?
The Activity was “inactive”.
